# Measurements as given in ChEMBL document CHEMBL4680124, “2-Styryl-4-aminoquinazoline derivatives as potent DNA-cleavage, p53-activation and in vivo effective anticancer agents” (Eur J Med Chem, 2020).
# Activity calls are given as the source filed them. The rule behind the calls is not given here.
# Tests used:
# MGC-803 [1] = assay: Cytotoxicity against human MGC-803 cells expressing mutant type p53 assessed as reduction in cell viability preincubated for 48 hrs and measured after 4 hrs by MTT assay; format: functional, cell-based
# DU-145 = assay: Cytotoxicity against human DU145 cells expressing mutant type p53 assessed as reduction in cell viability preincubated for 48 hrs and measured after 4 hrs by MTT assay; format: functional, cell-based
# How it was run: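 MTT assay. Cells grown in DMEM (T24, MGC-803, A549, HL-7702), RPMI-1640 (DU145) or DMEM-F12 (PC-3), each with 10% FBS. Exposed to 1.25–20 µM in medium with 1% DMSO for 48 h, then MTT for 4 h. Formazan dissolved in DMSO and read at 570 nm. Five wells per concentration; means ± SD of independent repeats.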
# L02 = assay: Cytotoxicity against human HL-7702 cells expressing wild type p53 assessed as reduction in cell viability preincubated for 48 hrs and measured after 4 hrs by MTT assay; format: functional, cell-based
# DNA = assay: Binding affinity to Escherichia coli pBR322 DNA assessed as intercalation upto 100 uM by agarose gel electrophoresis assay; format: nucleic-acid assay; settings: dose microM <=100
# How it was run: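 pBR322 plasmid DNA incubated with compound at 50, 100 or 200 µM for 3 h in TAE buffer. Reaction stopped with loading buffer. Run on 1% agarose gel, stained with ethidium bromide, imaged under UV transillumination. Lane controls: DNA with 1% DMSO (negative), DNA with EB (positive).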
# MGC-803 [2] = assay: Induction of DNA damage in human MGC-803 cells assessed as increase in gamma H2AX at 2.5 uM measured after 24 hrs by Western blot analysis; format: functional, cell-based
# How it was run: (§1)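 MGC-803 cells (2×10^6) plated overnight, then treated for 24 h at 0.5, 1.0 or 2.5 µM (test agent) or 5.0 µM (comparator). Whole-cell lysates separated by SDS-PAGE, transferred to PVDF and probed with primary antibodies. AP-linked anti-rabbit IgG, ECL detection, β-actin loading control. Representative of three experiments.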
# MGC-803 [3] = assay: Induction of DNA damage in human MGC-803 cells assessed as increase in p53 level at 2.5 uM measured after 24 hrs by Western blot analysis; format: functional, cell-based; how it was run: as §1
# MGC-803 [4] = assay: Induction of apoptosis in human MGC-803 cells assessed as increase in MDM2 protein expression upto 2.5 uM incubated for 24 hrs by Western blot analysis; format: functional, cell-based; settings: dose microM <=2.5, time 24.0 hrs
# How it was run: (§2)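 MGC-803 cells (2×10^6) cultured overnight, then exposed 24 h to 0.5, 1.0 or 2.5 μM, or 5.0 μM for the reference agent. Lysates were resolved by SDS-PAGE, transferred to PVDF and probed with primary antibodies. Detection used AP-linked anti-rabbit IgG and ECL. β-actin served as loading control.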
# MGC-803 [5] = assay: Induction of apoptosis in human MGC-803 cells assessed as increase in CDK4 protein expression upto 2.5 uM incubated for 24 hrs by Western blot analysis; format: functional, cell-based; settings: dose microM <=2.5, time 24.0 hrs; how it was run: as §2
# MGC-803 [6] = assay: Cell cycle arrest in human MGC-803 cells assessed as accumulation at G1 phase at 0.125 uM after 48 hrs by propidium iodide staining-based flow cytometric analysis (reference value: 46.96 %); format: functional
# MGC-803 [7] = assay: Cell cycle arrest in human MGC-803 cells assessed as accumulation at G1 phase at 0.5 uM after 48 hrs by propidium iodide staining-based flow cytometric analysis (reference value: 46.96 %); format: functional
# MGC-803 [8] = assay: Cell cycle arrest in human MGC-803 cells assessed as accumulation at S phase at 0.5 uM after 48 hrs by propidium iodide staining-based flow cytometric analysis (reference value: 45.1 %); format: functional
# [9] = Induction of mitochondria membrane potential loss in human MGC-803 cells assessed as increase in green fluorescence at 2.5 uM incubated 24 hrs by JC-1 probe based flow cytometry analysis (reference value: 4.67%); format: functional
# MGC-803 [10] = assay: Induction of apoptosis in human MGC-803 cells assessed as increase in nuclear chromatin condensation at 0.5 to 2.5 uM incubated for 24 hrs by Hoechst 33258 staining based analysis; format: functional, cell-based; settings: dose 0.5-2.5 µM
# How it was run: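 Cells in six-well plates were treated for the indicated time, then fixed 10 min in 4% paraformaldehyde and washed twice in PBS. Nuclei were stained 5 min with Hoechst 33258, washed twice in PBS and examined by fluorescence microscopy.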
# MGC-803 [11] = assay: Induction of apoptosis in human MGC-803 cells assessed as decrease in Bcl-2 expression at 0.5 to 2.5 uM measured after 24 hrs by Western blot analysis; format: functional, cell-based; settings: dose 0.5-2.5 µM; how it was run: as §1
# MGC-803 [12] = assay: Induction of apoptosis in human MGC-803 cells assessed as increase in Bim expression at 0.5 to 2.5 uM measured after 24 hrs by Western blot analysis; format: functional, cell-based; settings: dose 0.5-2.5 µM; how it was run: as §2
# MGC-803 [13] = assay: Antitumor activity against human MGC-803cells xenografted in BALB/C nude mouse assessed as tumor growth inhibition at 20 mg/kg, ip administered every 2 days and measured 3 times per week for 16 days; format: functional; settings: MGC-803, ip, 384 h, time 16 day, read-out: TGI
# How it was run: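 Male BALB/c nude mice, 6 weeks old, given 5×10^6 MGC-803 cells s.c. in the flank. When tumors reached about 80 mm3, mice were randomized (n = 6/group) and dosed i.p. every 2 days. Vehicle was 5% DMSO in saline. Drug solutions were 1.0 or 2.0 mg/mL (DMSO/saline). Tumor length and width plus body weight were measured three times weekly; volume = lw²/2. Mean ± SD.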
# MGC-803 [14] = assay: Induction of apoptosis in human MGC-803 cells assessed as viable cells at 1 uM measured after 24 hrs by Annexin-V/propidium iodide staining-based flow cytometric analysis (Rvb =92.2 %); settings: MGC-803, 24 h
# MGC-803 [15] = assay: Induction of apoptosis in human MGC-803 cells assessed as viable cells at 0.5 uM measured after 24 hrs by Annexin-V/propidium iodide staining-based flow cytometric analysis (Rvb =92.2 %); settings: MGC-803, 24 h
# MGC-803 [16] = assay: Induction of apoptosis in human MGC-803 cells assessed as viable cells at 2.5 uM measured after 24 hrs by Annexin-V/propidium iodide staining-based flow cytometric analysis (Rvb =92.2 %); settings: MGC-803, 24 h
# MGC-803 [17] = assay: Induction of apoptosis in human MGC-803 cells assessed as necrotic cells at 2.5 uM measured after 24 hrs by Annexin-V/propidium iodide staining-based flow cytometric analysis (Rvb =6.05%)
# MGC-803 [18] = assay: Induction of apoptosis in human MGC-803 cells assessed as late apoptotic cells at 1 uM measured after 24 hrs by Annexin-V/propidium iodide staining-based flow cytometric analysis (Rvb =0.93%)
# MGC-803 [19] = assay: Induction of apoptosis in human MGC-803 cells assessed as early apoptotic cells at 2.5 uM measured after 24 hrs by Annexin-V/propidium iodide staining-based flow cytometric analysis (Rvb =0.84%)
smiles,measurement,setting,value
NCCCCNc1nc(/C=C/c2ccc([N+](=O)[O-])cc2)nc2ccccc12,IC50,MGC-803 [1],1.73 µM
same,IC50,DU-145,4.15 µM
same,IC50,L02,7.46 µM
same,Activity,DNA,Active
same,Activity,MGC-803 [2],Active
same,Activity,MGC-803 [3],Active
same,Activity,MGC-803 [4],Active
same,Activity,MGC-803 [5],Active
same,Activity,MGC-803 [6],35.39%
same,Activity,MGC-803 [7],1.44%
same,Activity,MGC-803 [8],25.89%
same,Activity,[9],22.6%
same,Activity,MGC-803 [10],Active
same,Activity,MGC-803 [11],Active
same,Activity,MGC-803 [12],Active
same,inhibition in vivo at 20 mg/kg,MGC-803 [13],61.8%
same,viability at 1 µM,MGC-803 [14],55.3%
same,viability at 0.5 µM,MGC-803 [15],71%
same,viability at 2.5 µM,MGC-803 [16],14.8%
same,Activity,MGC-803 [17],1.27%
same,Activity,MGC-803 [18],16%
same,Activity,MGC-803 [19],28%
